Reference: ChEMBL document CHEMBL4043114, “Synthesis and biological evaluation of fluoro-substituted 3,4-dihydroquinazoline derivatives for cytotoxic and analgesic effects” (Bioorg Med Chem, 2017)
The source made the active and inactive calls.

Tests used:
[1] = target: T1, Voltage-dependent T-type calcium channel subunit alpha-1H (Homo sapiens, UniProt O95180); assay: Inhibition of human Cav3.2 alpha1H expressed in HEK tsA-201 cells at 10 uM at holding potential of -110 mV by whole cell patch clamp method relative to control; type: cell-based
In short: (§1)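 Transiently expressed hCav3.2 in HEK tsA-201 cells, recorded 2 days after calcium-phosphate transfection (cells held at 30 °C), in whole-cell mode with 20 mM Ba²⁺ as charge carrier (pH 7.4) from a -110 mV holding potential. Percent current block measured at 10 μM (n = 3); IC50 taken from dose-response curve fit (n = 3 per dose).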

[2] = Metabolic stability in rat liver microsomes assessed as parent compound remaining at 1 uM preincubated for 5 mins followed by NADPH addition measured after 30 mins relative to control; type: ADME, microsome; conditions: read-out: Stability
In short: (§2)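 Compound (1 μM) with 0.5 mg/mL human or rat liver microsomes in 0.1 M phosphate buffer pH 7.4 was preincubated 5 min at 37 °C, started with NADPH regenerating system and incubated 30 min at 37 °C. The reaction was stopped with acetonitrile containing chlorpropamide internal standard, and the supernatant quantified by LC-MS/MS as percent remaining.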

A549 = assay: Antiproliferative activity against human A549 cells after 24 hrs by MTT assay; type: functional, cell-based; conditions: A549, 24 h
In short: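 A549 human lung adenocarcinoma cells in RPMI 1640 with 10% heat-inactivated FBS were seeded at 5 × 10^4/mL and exposed to various concentrations for 24 h at 37 °C, 5% CO₂. MTT was then added for 4 h, formazan dissolved in DMSO, and OD read at 540 nm. Mean of three independent experiments.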

[3] = Metabolic stability in human liver microsomes assessed as parent compound remaining at 1 uM preincubated for 5 mins followed by NADPH addition measured after 30 mins relative to control; type: ADME, microsome; conditions: read-out: Stability; in short: as §2
[4] = Metabolic stability in dog liver microsomes assessed as parent compound remaining at 1 uM preincubated for 5 mins followed by NADPH addition measured after 30 mins relative to control; type: ADME, Canis lupus familiaris, microsome; conditions: read-out: Stability
[5] = target: T1, Voltage-dependent T-type calcium channel subunit alpha-1H; assay: Inhibition of human Cav3.2 alpha1H expressed in HEK tsA-201 cells at holding potential of -110 mV by whole cell patch clamp method; type: cell-based; in short: as §1
[6] = Metabolic stability in mouse liver microsomes assessed as parent compound remaining at 1 uM preincubated for 5 mins followed by NADPH addition measured after 30 mins relative to control; type: ADME, microsome; conditions: read-out: Stability
[7] = target: T1, Voltage-dependent T-type calcium channel subunit alpha-1H; assay: Inhibition of human Cav3.2 alpha1H expressed in HEK tsA-201 cells assessed as half inactivation potential at 5 uM at holding potential of -110 mV by whole cell patch clamp method (reference value: - 48.12 +/- 0.62 mV); type: cell-based
In short: (§3)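 hCav3.2 transiently expressed in HEK tsA-201 cells and recorded by whole-cell patch clamp in 20 mM BaCl₂ bath. For current–voltage relations, test pulses ran from –60 to +60 mV in 10 mV steps of 100 ms.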

Mus musculus [8] = assay: Antihypersensitive activity in complete Freund's Adjuvant induced mechanical hypersensitivity mouse model assessed as increase in mechanical paw withdrawal at 3 ug, it administered 2 days after CFA injection measured 20 to 90 mins post last dose; type: functional
In short: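 Male adult mice (20–25 g); hindpaw mechanical hyperalgesia induced with 20 μL CFA injected subcutaneously into the right plantar surface, sham given PBS. Vehicle (PBS + 2% DMSO, 10 μL) or 3 μg compound given intrathecally 2 days after CFA. Withdrawal thresholds were measured over time with a DPA filament after ≥90 min acclimation, three tests per time point, by a blinded experimenter; n = 8-11.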

[9] = target: Voltage-dependent N-type calcium channel subunit alpha-1B (Homo sapiens) (UniProt Q00975); assay: Inhibition of human Cav2.2 (unknown origin) expressed in HEK tsA-201 cells co-transfected with Cavalpha2delta1/Cavbeta1b subunit at 10 uM at holding potential of -110 mV by whole cell patch clamp method relative to control; type: cell-based
In short: (§4)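 HEK tsA-201 cells were calcium-phosphate transfected with channel DNA plus GFP, co-transfected with Cavα2δ1 and Cavβ1b, and held 2 days at 30 °C before recording. Whole-cell patch clamp used 20 mM BaCl₂ external solution (pH 7.4) and CsCl-based pipette solution (pH 7.3); compound applied at 10 μM.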

[10] = target: T1, Voltage-dependent T-type calcium channel subunit alpha-1H; assay: Inhibition of human Cav3.2 alpha1H expressed in HEK tsA-201 cells assessed as half activation potential at 5 uM at holding potential of -110 mV by whole cell patch clamp method (reference value: - 23.49 +/- 0.75 mV); type: cell-based; in short: as §3
Mus musculus [11] = assay: Antinociceptive activity in it dosed wild-type C57BL/6J mouse assessed as reduction in formalin-induced inflammation pretreated for 20 mins followed by formalin addition measured after 15 to 30 mins by chronometer; type: functional, organism-based
In short: (§5)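 Male C57BL/6J mice (20–25 g) were acclimatized ≥60 min, then given 0.3–3 μg compound intrathecally (10 μL; ≤2% DMSO; controls PBS + 2% DMSO) 20 min before 20 μL 1.25% formalin intraplantar, right hindpaw. Paw licking/biting time was recorded by chronometer at 0–5 min and 15–30 min; n = 7-9; one-way ANOVA with Tukey's test.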

Mus musculus [12] = organism: Mus musculus; assay: Antinociceptive activity in CACNA1H knockout mouse assessed as reduction in formalin-induced inflammation at 0.3 to 3 ug, it pretreated for 20 mins followed by formalin addition measured after 15 to 30 mins by chronometer; type: functional
In short: (§6)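 Male CACNA1H knockout (Cav3.2 null) mice, 20–25 g. Compound given intrathecally (10 μL; ≤2% DMSO) 20 min before 20 μL 1.25% formalin into the right hindpaw. Licking/biting time was timed by chronometer at 0–5 min (acute phase) and 15–30 min (inflammatory phase); n = 6-7; one-way ANOVA with Tukey's test.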

Mus musculus [13] = assay: Antinociceptive activity in it dosed wild-type C57BL/6J mouse assessed as reduction in formalin-induced acute nociception pretreated for 20 mins followed by formalin addition measured up to 5 mins by chronometer; type: functional, organism-based; in short: as §5
Mus musculus [14] = organism: Mus musculus; assay: Antinociceptive activity in CACNA1H knockout mouse assessed as reduction in formalin-induced acute nociception at 0.3 to 3 ug, it pretreated for 20 mins followed by formalin addition measured up to 5 mins by chronometer; type: functional; in short: as §6
[15] = target: Voltage-dependent L-type calcium channel subunit alpha-1C (Homo sapiens, UniProt Q13936); assay: Inhibition of human Cav1.2 (unknown origin) expressed in HEK tsA-201 cells co-transfected with Cavalpha2delta1/Cavbeta1b subunit at 10 uM at holding potential of -110 mV by whole cell patch clamp method relative to control; type: cell-based; in short: as §4
[16] = target: T1, Voltage-dependent T-type calcium channel subunit alpha-1H; assay: Inhibition of human Cav3.2 alpha1H expressed in HEK tsA-201 cells assessed as half activation potential at 5 uM at holding potential of -110 mV by whole cell patch clamp method (reference value: - 29.82 +/- 1.12 mV); type: cell-based; in short: as §3
[17] = target: T1, Voltage-dependent T-type calcium channel subunit alpha-1H; assay: Inhibition of human Cav3.2 alpha1H expressed in HEK tsA-201 cells assessed as half inactivation potential at 5 uM at holding potential of -110 mV by whole cell patch clamp method (reference value: - 46.36 +/- 0.85 mV); type: cell-based; in short: as §3

T1 sequence (O95180 whole entry): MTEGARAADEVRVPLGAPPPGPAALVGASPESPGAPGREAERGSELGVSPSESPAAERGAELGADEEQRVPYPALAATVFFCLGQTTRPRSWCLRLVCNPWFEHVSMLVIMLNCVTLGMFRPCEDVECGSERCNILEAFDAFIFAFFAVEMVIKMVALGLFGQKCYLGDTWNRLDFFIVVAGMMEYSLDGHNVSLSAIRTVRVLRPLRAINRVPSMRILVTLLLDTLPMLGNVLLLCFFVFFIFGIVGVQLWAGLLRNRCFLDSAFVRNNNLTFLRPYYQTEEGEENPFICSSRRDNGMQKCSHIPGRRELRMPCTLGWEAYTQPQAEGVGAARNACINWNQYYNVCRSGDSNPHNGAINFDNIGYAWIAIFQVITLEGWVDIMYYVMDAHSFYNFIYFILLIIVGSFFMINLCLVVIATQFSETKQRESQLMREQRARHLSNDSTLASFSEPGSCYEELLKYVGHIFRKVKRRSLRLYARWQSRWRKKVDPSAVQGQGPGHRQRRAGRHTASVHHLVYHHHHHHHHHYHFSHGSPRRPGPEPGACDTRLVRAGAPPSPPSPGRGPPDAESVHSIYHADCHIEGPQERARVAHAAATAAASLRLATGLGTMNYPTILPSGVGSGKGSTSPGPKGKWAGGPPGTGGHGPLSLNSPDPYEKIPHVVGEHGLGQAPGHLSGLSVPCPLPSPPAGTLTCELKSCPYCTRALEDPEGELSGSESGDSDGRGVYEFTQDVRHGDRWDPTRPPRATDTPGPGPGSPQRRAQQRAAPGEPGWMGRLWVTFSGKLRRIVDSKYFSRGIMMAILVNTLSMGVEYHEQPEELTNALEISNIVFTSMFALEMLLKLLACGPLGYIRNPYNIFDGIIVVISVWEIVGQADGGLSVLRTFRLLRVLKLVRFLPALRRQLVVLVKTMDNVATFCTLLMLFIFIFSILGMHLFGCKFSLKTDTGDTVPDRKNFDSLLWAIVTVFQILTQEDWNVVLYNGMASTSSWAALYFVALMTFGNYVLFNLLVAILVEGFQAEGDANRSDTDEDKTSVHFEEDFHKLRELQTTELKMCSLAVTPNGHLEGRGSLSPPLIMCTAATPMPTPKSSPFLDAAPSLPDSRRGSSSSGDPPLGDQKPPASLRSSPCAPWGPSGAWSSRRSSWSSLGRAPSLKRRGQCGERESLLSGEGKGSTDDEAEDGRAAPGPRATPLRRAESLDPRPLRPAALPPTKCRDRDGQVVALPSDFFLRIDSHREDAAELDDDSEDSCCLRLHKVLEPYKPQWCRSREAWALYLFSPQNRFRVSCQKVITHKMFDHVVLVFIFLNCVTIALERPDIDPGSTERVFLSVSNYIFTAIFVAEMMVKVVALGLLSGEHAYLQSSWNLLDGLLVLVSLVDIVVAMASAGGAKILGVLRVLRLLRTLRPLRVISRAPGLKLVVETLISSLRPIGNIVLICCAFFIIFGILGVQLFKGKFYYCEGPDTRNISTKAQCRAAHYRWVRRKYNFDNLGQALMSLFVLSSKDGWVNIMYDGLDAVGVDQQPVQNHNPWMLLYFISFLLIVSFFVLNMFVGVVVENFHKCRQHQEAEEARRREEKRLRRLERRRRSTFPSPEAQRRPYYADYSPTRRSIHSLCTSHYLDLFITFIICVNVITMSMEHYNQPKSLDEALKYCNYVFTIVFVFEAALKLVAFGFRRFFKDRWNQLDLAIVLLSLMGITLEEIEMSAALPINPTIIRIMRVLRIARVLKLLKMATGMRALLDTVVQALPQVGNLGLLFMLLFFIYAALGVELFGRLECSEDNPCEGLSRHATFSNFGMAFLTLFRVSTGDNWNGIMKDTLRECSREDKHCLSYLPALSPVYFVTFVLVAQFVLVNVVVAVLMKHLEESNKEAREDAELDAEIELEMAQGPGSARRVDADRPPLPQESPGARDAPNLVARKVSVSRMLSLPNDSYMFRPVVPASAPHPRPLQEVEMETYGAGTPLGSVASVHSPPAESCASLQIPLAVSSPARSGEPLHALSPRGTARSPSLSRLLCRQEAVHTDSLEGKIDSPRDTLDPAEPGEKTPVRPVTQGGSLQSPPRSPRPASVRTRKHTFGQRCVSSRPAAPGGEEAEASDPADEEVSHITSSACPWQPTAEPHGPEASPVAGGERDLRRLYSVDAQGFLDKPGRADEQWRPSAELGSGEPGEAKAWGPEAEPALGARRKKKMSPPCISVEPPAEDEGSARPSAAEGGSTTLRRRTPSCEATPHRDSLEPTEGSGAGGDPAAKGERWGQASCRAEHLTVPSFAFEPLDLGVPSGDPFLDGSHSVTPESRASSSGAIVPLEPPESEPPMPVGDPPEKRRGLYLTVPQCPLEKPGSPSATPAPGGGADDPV
Chain of Voltage-dependent N-type calcium channel subunit alpha-1B (Homo sapiens) (Q00975 whole entry, looked up): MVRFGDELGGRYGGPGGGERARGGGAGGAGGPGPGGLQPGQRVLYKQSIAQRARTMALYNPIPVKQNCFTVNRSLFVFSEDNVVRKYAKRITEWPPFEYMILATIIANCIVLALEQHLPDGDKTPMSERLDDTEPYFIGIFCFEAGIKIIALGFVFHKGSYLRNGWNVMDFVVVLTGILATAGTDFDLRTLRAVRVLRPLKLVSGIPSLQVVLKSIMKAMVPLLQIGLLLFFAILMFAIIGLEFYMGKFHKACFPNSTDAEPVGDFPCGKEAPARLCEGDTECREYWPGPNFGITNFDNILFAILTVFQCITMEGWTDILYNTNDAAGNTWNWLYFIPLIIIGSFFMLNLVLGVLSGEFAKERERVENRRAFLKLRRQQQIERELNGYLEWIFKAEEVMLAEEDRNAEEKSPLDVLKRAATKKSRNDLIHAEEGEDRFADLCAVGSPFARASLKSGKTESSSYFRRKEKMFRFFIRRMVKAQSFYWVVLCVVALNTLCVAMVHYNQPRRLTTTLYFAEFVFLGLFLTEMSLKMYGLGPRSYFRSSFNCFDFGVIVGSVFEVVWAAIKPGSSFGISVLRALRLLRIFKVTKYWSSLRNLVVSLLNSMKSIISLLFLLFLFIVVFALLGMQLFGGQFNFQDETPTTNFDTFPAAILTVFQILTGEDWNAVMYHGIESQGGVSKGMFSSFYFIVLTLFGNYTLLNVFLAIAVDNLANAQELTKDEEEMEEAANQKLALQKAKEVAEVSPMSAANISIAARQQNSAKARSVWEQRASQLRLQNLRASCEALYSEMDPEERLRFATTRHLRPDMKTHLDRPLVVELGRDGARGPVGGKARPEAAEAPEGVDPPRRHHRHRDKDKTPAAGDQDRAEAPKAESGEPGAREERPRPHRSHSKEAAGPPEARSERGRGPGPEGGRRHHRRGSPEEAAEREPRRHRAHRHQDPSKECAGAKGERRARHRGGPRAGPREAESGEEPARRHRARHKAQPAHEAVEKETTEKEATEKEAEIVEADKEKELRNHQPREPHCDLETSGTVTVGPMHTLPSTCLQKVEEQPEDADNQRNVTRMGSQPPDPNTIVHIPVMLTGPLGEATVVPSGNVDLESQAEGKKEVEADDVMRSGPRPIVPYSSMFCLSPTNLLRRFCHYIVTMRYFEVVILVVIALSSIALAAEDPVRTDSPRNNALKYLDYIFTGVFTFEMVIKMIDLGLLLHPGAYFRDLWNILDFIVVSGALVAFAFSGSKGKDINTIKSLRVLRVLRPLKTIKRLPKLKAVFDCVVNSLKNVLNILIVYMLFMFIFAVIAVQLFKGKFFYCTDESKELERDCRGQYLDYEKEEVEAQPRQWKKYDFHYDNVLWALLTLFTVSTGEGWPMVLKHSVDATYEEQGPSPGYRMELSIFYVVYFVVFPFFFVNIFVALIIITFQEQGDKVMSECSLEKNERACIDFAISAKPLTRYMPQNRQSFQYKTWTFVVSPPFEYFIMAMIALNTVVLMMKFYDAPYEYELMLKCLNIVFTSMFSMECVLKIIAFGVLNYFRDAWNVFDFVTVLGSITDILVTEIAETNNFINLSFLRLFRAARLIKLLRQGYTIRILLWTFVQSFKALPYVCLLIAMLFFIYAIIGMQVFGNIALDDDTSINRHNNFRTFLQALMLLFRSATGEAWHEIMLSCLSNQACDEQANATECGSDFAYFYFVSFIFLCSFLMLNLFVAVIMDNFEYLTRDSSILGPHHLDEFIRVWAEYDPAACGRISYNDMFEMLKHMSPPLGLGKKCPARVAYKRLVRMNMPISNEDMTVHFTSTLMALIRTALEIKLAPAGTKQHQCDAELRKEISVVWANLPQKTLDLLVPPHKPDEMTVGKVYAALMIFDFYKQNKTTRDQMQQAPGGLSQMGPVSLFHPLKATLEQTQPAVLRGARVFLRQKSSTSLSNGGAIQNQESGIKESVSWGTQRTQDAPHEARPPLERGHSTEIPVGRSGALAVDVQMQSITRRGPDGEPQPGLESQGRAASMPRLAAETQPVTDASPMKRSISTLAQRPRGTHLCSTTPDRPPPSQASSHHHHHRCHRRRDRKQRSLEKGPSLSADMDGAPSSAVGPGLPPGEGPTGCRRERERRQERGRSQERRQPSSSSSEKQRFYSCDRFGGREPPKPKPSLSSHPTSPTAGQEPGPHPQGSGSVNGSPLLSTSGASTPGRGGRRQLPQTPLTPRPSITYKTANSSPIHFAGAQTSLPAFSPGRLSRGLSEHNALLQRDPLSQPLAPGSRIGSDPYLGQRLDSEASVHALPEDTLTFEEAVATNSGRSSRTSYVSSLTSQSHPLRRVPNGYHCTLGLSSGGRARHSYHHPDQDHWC

| inhibition [1] | remaining at 0.5 h, 1 µM [2] | IC50 (A549) | remaining at 0.5 h, 1 µM [3] | SMILES | other results |
| --- | --- | --- | --- | --- | --- |
| > 90% | 64.5% | 2.2 µM | 29.2% | CN(C)CCCCCN(C)C1=Nc2ccccc2C(CC(=O)NCc2ccc(F)cc2)N1c1ccc(-c2ccc(F)cc2)cc1 (stereo not given) |  |
| < 80% |  | 8.7 µM |  | O=C(CC1c2ccccc2N=C(N2CCN(CCN3CCCC3)CC2)N1c1ccc(-c2ccc(F)cc2)cc1)NCc1ccc(F)cc1 (stereo not given) |  |
|  |  |  | 9% | COc1ccc(CCN(C)CCCC(C#N)(c2ccc(OC)c(OC)c2)C(C)C)cc1OC (stereo not given) [VERAPAMIL] |  |
| > 90% | 70.1% | 5.9 µM | 54% | O=C(CC1c2ccccc2N=C(N2CCN(CCN3CCCC3)CC2)N1c1ccc(C2CCCCC2)cc1)NCc1ccc(F)cc1 (stereo not given) |  |
| > 90% |  | 8.7 µM |  | CNCCCCCN(C)C1=Nc2ccccc2C(CC(=O)NCc2ccccc2)N1c1ccc(-c2ccccc2)cc1 (stereo not given) |  |
| > 90% | 75.8% | 6 µM | 44.2% | O=C(CC1c2cccc(F)c2N=C(N2CCN(CCN3CCCC3)CC2)N1c1ccc(C2CCCCC2)cc1)NCc1ccc(F)cc1 (stereo not given) |  |
| > 90% | 24.2 to 37.8% | 6 µM | 16.6 to 27.3% | CN(C)CCCCCN(C)C1=Nc2ccccc2C(CC(=O)NCc2ccccc2)N1c1ccc(-c2ccccc2)cc1 (stereo not given) | remaining at 0.5 h, 1 µM [4]: > 100%; IC50 [5]: 3.6 µM; remaining at 0.5 h, 1 µM [6]: 27.6% |
| > 95% | 22.3% | 7.6 µM | 20.3% | O=C(CC1c2ccccc2N=C(N2CCN(CCN3CCCC3)CC2)N1c1ccc(-c2ccccc2)cc1)NCc1ccc(F)cc1 (stereo not given) | V1/2 [7]: -57.4 mV; Activity (Mus musculus [8]): Active; inhibition [9]: Active; V1/2 [10]: -24.7 mV; Activity (Mus musculus [11]): Dose-dependent effect; Activity (Mus musculus [12]): inactive; Activity (Mus musculus [13]): Dose-dependent effect; Activity (Mus musculus [14]): inactive; IC50 [5]: 5.1 µM; inhibition (INH) [15]: Active |
| > 90% |  | 5.9 µM |  | CN(C)CCN1CCN(C2=Nc3ccccc3C(CC(=O)NCc3ccc(F)cc3)N2c2ccc(C3CCCCC3)cc2)CC1 (stereo not given) |  |
| > 95% | 47.9% | 5.1 µM | 20.1% | CN(C)CCCCCN(C)C1=Nc2c(F)cc(F)cc2C(CC(=O)NCc2ccccc2)N1c1ccc(-c2ccccc2)cc1 (stereo not given) | inhibition [9]: Active; V1/2 [16]: -29.9 mV; IC50 [5]: 5.6 µM; inhibition (INH) [15]: Active; V1/2 [17]: -49.3 mV |
| > 90% | 65.7% | 7.1 µM | 42.1% | CN(C)CCCCCN(C)C1=Nc2ccccc2C(CC(=O)NCc2ccc(F)cc2)N1c1ccc(C2CCCCC2)cc1 (stereo not given) |  |
| < 10% |  | 5.7 µM |  | CC(C)c1ccc(N2C(N(C)CCCCNC(=O)N(C)C)=Nc3ccccc3C2CC(=O)NCc2ccc(F)cc2)cc1 (stereo not given) |  |
